Measurements from PMC3594512 (Bioorganic & medicinal chemistry, 2013).
Entries after “also recorded” stand apart in the source; their conditions may differ.

Columns and labels:
[1] = TentaGel bead control with free fluorescein; type: binding; conditions: peptide on TentaGel beads; fluorescence microscopy
Method in brief: (§1)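 Peptide beads were washed free of DMF, blocked 3 h in SuperBlock (PBS, 0.05% Tween-20) and rinsed with water. About 10–12 beads were shaken with fluorescent probe for 24 h at 4 °C, with fresh probe added for repeated cycles. Beads were then water-washed and viewed by fluorescence microscopy. Peptide-free beads set background. Labelled RNAs were gel-purified (20% denaturing PAGE), stored in 10 mM HEPES pH 7.4 and renatured.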

[2] = test system: F-H69 (fluorescein-labeled Ψm^3ΨΨ); assay: Quantum dot; type: binding, E. coli; conditions: Qdot analysis; 1 nM F-H69, 1 nM Qdot 655, 16 h at 4 °C
Method in brief: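 F-H69 was pre-incubated 1 h at 4 °C with anti-fluorescein Qdot 655, then with beads 16 h at 4 °C. Washes: PBS, SuperBlock, then 0.005% TX-100. Per-bead Qdot (em 655 nm) and fluorescein (em 521 nm) pixel intensities (1–255) taken at predefined exposures. Peptide-free beads served as control.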

[3] = test system: F-18S RNA (human A-site rRNA); assay: TentaGel bead fluorescence assay with F-18S RNA; type: binding; conditions: peptide on TentaGel beads; fluorescence microscopy
Method in brief: as §1

[4] = test system: F-TAR RNA; assay: TentaGel bead fluorescence assay with F-TAR RNA; type: binding; conditions: peptide on TentaGel beads, fluorescence microscopy
[5] = test system: H69 RNA; conditions: relative to NQVANHQ-NH2 (1:1), ref [15b]; cited from earlier work
[6] = test system: human H69; conditions: relative to NQVANHQ-NH2; due to non-specific binding, ref [15b]; cited from earlier work

Substance | on-bead interaction with free fluorescein [1] | bead intensity compared with STYTSVS beads [2] | on-bead interaction with F-18S RNA [3] | on-bead interaction with F-TAR RNA [4] | on-bead interaction with F-TAR RNA ([4]; listed as STYSTVS) | stoichiometry with H69 [5] | selectivity with human H69 [6]
NQVANHQ | do not show any fluorescence | higher than STYTSVS beads | did not show any interaction; also recorded: do not show any fluorescence | did not show any interaction; also recorded: do not show any fluorescence |  |  | 
STYTSVS | do not show any fluorescence |  | do not show any fluorescence | with the exception those containing STYTSVS and F-TAR RNA | showed interaction |  | 
neomycin |  |  |  |  |  | higher stoichiometries | lower selectivity with human H69
